# Laboratory results: ChEMBL document CHEMBL5058577, “EUbOPEN Chemogenomics Library 2 (Multiplex)” (2022)
# Test system: U2OS
# Test: Multiplex assay against U2OS
# Type: toxicity, cell-based
# Conditions: human
# Procedure, shortened: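 Cells stained live at seeding with Hoechst33342, BioTracker Green Microtubule Cytoskeleton Dye, MitoTracker Red and Annexin V Alexa Fluor 680 were imaged on a CQ1 microscope at 37°C and 5% CO2 after compound addition. Their classification by CellPathfinder machine-learning gating ran from Hoechst high-intensity objects versus normal cells, to healthy, pyknosed or fragmented nuclei among normal cells, to mitotic or apoptotic among pyknosed cells. Tubulin, mitochondrial-mass and membrane-permeability phenotypes are per cents of healthy-nucleus cells.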
# [1] = 12 h, 1 µM, compound concentration 1 uM, replicate 1
# [2] = 12 h, 1 µM, compound concentration 1 uM, replicate 2
# [3] = 12 h, 10 µM, compound concentration 10 uM, replicate 1
# [4] = 12 h, 10 µM, compound concentration 10 uM, replicate 2
# [5] = 24 h, 1 µM, compound concentration 1 uM, replicate 1
# [6] = 24 h, 1 µM, compound concentration 1 uM, replicate 2
# [7] = 24 h, 10 µM, compound concentration 10 uM, replicate 1
# [8] = 24 h, 10 µM, compound concentration 10 uM, replicate 2
# [9] = 48 h, 1 µM, compound concentration 1 uM, replicate 1
# [10] = 48 h, 1 µM, compound concentration 1 uM, replicate 2
# [11] = 48 h, 10 µM, compound concentration 10 uM, replicate 1
# [12] = 48 h, 10 µM, compound concentration 10 uM, replicate 2
structure (smiles),measurement,setting,value
Cc1c(CC(=O)O)c2cccnc2n1Cc1ccc(S(C)(=O)=O)cc1C(F)(F)F [FEVIPIPRANT],Population Apoptotic (%),[1],80%
same,Population Fragmented Nuclei (%),[1],25%
same,Population Healthy Nuclei (%),[1],64%
same,Population Hoechst High Intensity Objects (%),[1],1%
same,Population Membrane Permeable-Phenotype (%),[1],2%
same,Population Mitochondria Different-Phenotype (%),[1],2%
same,Population Mitotic Cells (%),[1],19%
same,Population Normal (%),[1],98%
same,Population Pyknosed Nuclei (%),[1],9%
same,Population Tubulin-Different-Phenotype (%),[1],0%
same,Total Cell Count,[1],224
same,Population Apoptotic (%),[2],50%
same,Population Fragmented Nuclei (%),[2],22%
same,Population Healthy Nuclei (%),[2],72%
same,Population Membrane Permeable-Phenotype (%),[2],8%
same,Population Mitochondria Different-Phenotype (%),[2],1%
same,Population Mitotic Cells (%),[2],50%
same,Population Pyknosed Nuclei (%),[2],5%
same,Population Tubulin-Different-Phenotype (%),[2],9%
same,Total Cell Count,[2],118
same,Population Apoptotic (%),[3],90%
same,Population Fragmented Nuclei (%),[3],27%
same,Population Healthy Nuclei (%),[3],65%
same,Population Hoechst High Intensity Objects (%),[3],2%
same,Population Membrane Permeable-Phenotype (%),[3],3%
same,Population Mitochondria Different-Phenotype (%),[3],0%
same,Population Mitotic Cells (%),[3],9%
same,Population Normal (%),[3],97%
same,Population Pyknosed Nuclei (%),[3],7%
same,Population Tubulin-Different-Phenotype (%),[3],1%
same,Total Cell Count,[3],287
same,Population Apoptotic (%),[4],100%
same,Population Fragmented Nuclei (%),[4],22%
same,Population Healthy Nuclei (%),[4],73%
same,Population Hoechst High Intensity Objects (%),[4],0%
same,Population Membrane Permeable-Phenotype (%),[4],8%
same,Population Mitochondria Different-Phenotype (%),[4],3%
same,Population Mitotic Cells (%),[4],0%
same,Population Normal (%),[4],99%
same,Population Pyknosed Nuclei (%),[4],3%
same,Population Tubulin-Different-Phenotype (%),[4],4%
same,Total Cell Count,[4],116
same,Population Apoptotic (%),[5],80%
same,Population Fragmented Nuclei (%),[5],20%
same,Population Healthy Nuclei (%),[5],71%
same,Population Hoechst High Intensity Objects (%),[5],2%
same,Population Membrane Permeable-Phenotype (%),[5],1%
same,Population Mitochondria Different-Phenotype (%),[5],3%
same,Population Mitotic Cells (%),[5],20%
same,Population Normal (%),[5],97%
same,Population Pyknosed Nuclei (%),[5],8%
same,Population Tubulin-Different-Phenotype (%),[5],1%
same,Total Cell Count,[5],256
same,Population Apoptotic (%),[6],66%
same,Population Fragmented Nuclei (%),[6],17%
same,Population Healthy Nuclei (%),[6],74%
same,Population Hoechst High Intensity Objects (%),[6],0%
same,Population Membrane Permeable-Phenotype (%),[6],9%
same,Population Mitochondria Different-Phenotype (%),[6],0%
same,Population Mitotic Cells (%),[6],33%
same,Population Normal (%),[6],100%
same,Population Tubulin-Different-Phenotype (%),[6],10%
same,Total Cell Count,[6],145
same,Population Apoptotic (%),[7],96%
same,Population Fragmented Nuclei (%),[7],20%
same,Population Healthy Nuclei (%),[7],70%
same,Population Hoechst High Intensity Objects (%),[7],0%
same,Population Membrane Permeable-Phenotype (%),[7],5%
same,Population Mitochondria Different-Phenotype (%),[7],3%
same,Population Mitotic Cells (%),[7],3%
same,Population Normal (%),[7],99%
same,Population Pyknosed Nuclei (%),[7],8%
same,Population Tubulin-Different-Phenotype (%),[7],3%
same,Total Cell Count,[7],326
same,Population Apoptotic (%),[8],100%
same,Population Fragmented Nuclei (%),[8],12%
same,Population Healthy Nuclei (%),[8],78%
same,Population Hoechst High Intensity Objects (%),[8],1%
same,Population Membrane Permeable-Phenotype (%),[8],8%
same,Population Mitochondria Different-Phenotype (%),[8],2%
same,Population Mitotic Cells (%),[8],0%
same,Population Normal (%),[8],98%
same,Total Cell Count,[8],119
same,Population Apoptotic (%),[9],65%
same,Population Fragmented Nuclei (%),[9],18%
same,Population Healthy Nuclei (%),[9],71%
same,Population Hoechst High Intensity Objects (%),[9],2%
same,Population Membrane Permeable-Phenotype (%),[9],4%
same,Population Mitochondria Different-Phenotype (%),[9],3%
same,Population Mitotic Cells (%),[9],34%
same,Population Normal (%),[9],97%
same,Population Pyknosed Nuclei (%),[9],10%
same,Population Tubulin-Different-Phenotype (%),[9],2%
same,Total Cell Count,[9],379
same,Population Apoptotic (%),[10],90%
same,Population Fragmented Nuclei (%),[10],20%
same,Population Healthy Nuclei (%),[10],67%
same,Population Membrane Permeable-Phenotype (%),[10],8%
same,Population Mitochondria Different-Phenotype (%),[10],5%
same,Population Mitotic Cells (%),[10],9%
same,Population Pyknosed Nuclei (%),[10],12%
same,Population Tubulin-Different-Phenotype (%),[10],9%
same,Total Cell Count,[10],187
same,Population Apoptotic (%),[11],91%
same,Population Fragmented Nuclei (%),[11],17%
same,Population Healthy Nuclei (%),[11],73%
same,Population Hoechst High Intensity Objects (%),[11],1%
same,Population Membrane Permeable-Phenotype (%),[11],4%
same,Population Mitochondria Different-Phenotype (%),[11],3%
same,Population Mitotic Cells (%),[11],8%
same,Population Normal (%),[11],98%
same,Population Pyknosed Nuclei (%),[11],8%
same,Population Tubulin-Different-Phenotype (%),[11],3%
same,Total Cell Count,[11],408
same,Population Apoptotic (%),[12],100%
same,Population Fragmented Nuclei (%),[12],15%
same,Population Healthy Nuclei (%),[12],76%
same,Population Hoechst High Intensity Objects (%),[12],3%
same,Population Membrane Permeable-Phenotype (%),[12],5%
same,Population Mitochondria Different-Phenotype (%),[12],1%
same,Population Mitotic Cells (%),[12],0%
same,Population Normal (%),[12],96%
same,Total Cell Count,[12],158
